Experimental data published in ChEMBL document CHEMBL1125464, “1,3,6-trisubstituted indoles as peptidoleukotriene antagonists: benefits of a second, polar, pyrrole substituent” (J Med Chem, 1992).
Blank lines part the entries; values can stand above or below the compound they belong to.

Legend:
[1] = species on record: Cavia porcellus; assay: Dissociation constant on guinea pig tracheal spirals utilizing LTE4 as agonist; settings: Trachea
[2] = test system: Cavia porcellus; assay: Protection of conscious guinea pig lung function was determined by comparison of time required for the challenged animals to exhibit labored abdominal breathing after oral dose of 1 uM/kg; type: functional
Method in brief: (§1)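 Conscious guinea pigs pretreated with indomethacin (10 mg/kg ip) and propranolol (5 mg/kg ip). Compound in PEG400 (<10% v/v)/PBS given orally 180 min before a challenge of up to 5 min with aerosolized 60 uM LTD4. Time to abdominal dyspnea scored blind. % protection is taken against vehicle controls; no end point by 300 s counts as 100%. Unpaired t test.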

[3] = species on record: Cavia porcellus; assay: Inhibition of LTE4 (8 nM) induced contraction of guinea pig tracheal spirals at a concentration of 0.33 uM; type: functional, Trachea
Method in brief: (§2)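 Paired tracheal spirals at 37 °C in Krebs gassed with 95% O2/5% CO2 under 2 g tension, given repeated LTE4 challenges of 10 min. Compound or vehicle added 10 min before a third challenge. % inhibition = (2nd − 3rd response)/2nd × 100, corrected by subtracting the vehicle value. Paired t test, n ≥ 4.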

[4] = species on record: Cavia porcellus; assay: Inhibition of LTE4 (8 nM) induced contraction of guinea pig tracheal spirals at a concentration of 10 uM; type: functional, Trachea
Method in brief: as §2

[5] = species on record: Cavia porcellus; assay: Inhibition of LTE4 (8 nM) induced contraction of guinea pig tracheal spirals at a concentration of 3.3 uM; type: functional, Trachea
Method in brief: as §2

[6] = species on record: Cavia porcellus; assay: Compound was evaluated for the displacement of [3H]LTD4 on guinea pig lung parenchymal membranes; design: species or system Lung parenchyma
Method in brief: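 Membranes from perfused lungs of male Hartley guinea pigs (300-400 g) in PIPES pH 7.5 with 10 mM CaCl2, 10 mM MgCl2, 2 mM cysteine and 2 mM glycine. 1 nM 3H-LTD4 at 22 °C for 30 min; nonspecific binding with 2 uM LTD4. Filtration, then scintillation counting. IC50 by nonlinear least squares, Ki by Cheng-Prusoff; mean of two experiments in duplicate.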

[7] = test system: Cavia porcellus; assay: Protection of conscious guinea pig lung function was determined by comparison of time required for the challenged animals to exhibit labored abdominal breathing after oral dose of 0.3 uM/kg; type: functional
Method in brief: as §1

[8] = Negative logarithm of the molar dissociation constant; type: ADME
Method in brief: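 Paired guinea pig tracheal spirals at 37 °C in Krebs gassed with 95% O2/5% CO2, 2 g resting tension. Responses expressed relative to 30 uM carbachol. Antagonist or vehicle preincubated 30 min, then cumulative LTE4 concentration-response curves, one per tissue. EC50 by linear regression; KB = [antagonist]/(dose ratio − 1), per Furchgott.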

[9] = species on record: Cavia porcellus; assay: Inhibition of LTE4 (8 nM) induced contraction of guinea pig tracheal spirals at a concentration of 0.1 uM; type: functional, Trachea
Method in brief: as §2

[10] = test system: Cavia porcellus; assay: Protection of conscious guinea pig lung function was determined by comparison of time required for the challenged animals to exhibit labored abdominal breathing after oral dose of 10 uM/kg; type: functional
Method in brief: as §1

[11] = test system: Cavia porcellus; assay: Protection of conscious guinea pig lung function was determined by comparison of time required for the challenged animals to exhibit labored abdominal breathing after oral dose of 3 uM/kg; type: functional
Method in brief: as §1

[12] = species on record: Cavia porcellus; assay: Inhibition of LTE4 (8 nM) induced contraction of guinea pig tracheal spirals at a concentration of 3.3 uM; NS=not statistically significant; type: functional; settings: Trachea
Method in brief: as §2

[13] = species on record: Cavia porcellus; assay: Inhibition of LTE4 (8 nM) induced contraction of guinea pig tracheal spirals at a concentration of 10 nM; type: functional, Trachea
Method in brief: as §2

SMILES: CCCCOC(=O)Nc1ccc2c(Cl)cn(Cc3ccc(C(=O)O)cc3OC)c2c1
- Kb [1]: 92.7 nM
- Inhibition [3]: 52%

SMILES: COc1cc(C(=O)O)ccc1Cn1ccc2ccc(C(=O)OCC3CCCC3)cc21
- Inhibition [4]: 74%
- Inhibition [5]: 10%

SMILES: COc1cc(C(=O)NS(=O)(=O)c2ccccc2)ccc1Cn1cc(C(C)=O)c2ccc(NC(=O)OC3CCCC3)cc21
- Kb [1]: 0.123 nM

SMILES: COc1cc(C(=O)O)ccc1Cn1ccc2ccc(NC(=O)CC3CCCC3)cc21
- Kb [1]: 20.7 nM
- Inhibition [9]: 34%

SMILES: COc1cc(C(=O)O)ccc1Cc1cn(C)c2ccc(NC(=O)CC3CCCC3)cc12
- Inhibition [9]: 94%

SMILES: CCCCOC(=O)Nc1ccc2cc(C)n(Cc3ccc(C(=O)O)cc3OC)c2c1
- Inhibition [5]: 41%

SMILES: COc1cc(C(=O)NS(=O)(=O)c2ccccc2C)ccc1Cn1cc(CCC(=O)N2CCOCC2)c2ccc(C(=O)NCC3CCCC3)cc21
- Kb [1]: 0.289 nM
- Protection [10]: 53%

SMILES: COc1cc(C(=O)NS(=O)(=O)c2ccccc2C)ccc1Cn1cc(CCC(=O)N2CCCC2)c2ccc(C(=O)NCC3CCCC3)cc21
- Protection [11]: 49%

SMILES: COc1cc(C(=O)NS(=O)(=O)c2ccccc2C)ccc1Cn1cc(CCC(=O)N2CCC(C)(C)CC2)c2ccc(C(=O)NCC3CCCC3)cc21
- Kb [1]: 4.45 nM

SMILES: COc1cc(C(=O)O)ccc1Cn1cc(C)c2ccc(NC(=O)CC3CCCC3)cc21
- Inhibition [9]: 59%

SMILES: COc1cc(C(=O)O)ccc1Cn1ccc2ccc(OCCC3CCCC3)cc21
- Inhibition [4]: 75%

SMILES: COc1cc(C(=O)O)ccc1Cn1cc(C)c2ccc(C(=O)NCC3CCCC3)cc21
- NS [12]: not statistically significant

SMILES: COc1cc(C(=O)O)ccc1Cn1cc(C(C)=O)c2ccc(NC(=O)OC3CCCC3)cc21
- Inhibition [9]: 83%

More lines, main results first:

- Kb [1]: 0.106 nM
SMILES: COc1cc(C(=O)NS(=O)(=O)c2ccccc2C)ccc1Cn1ccc2ccc(NC(=O)CC3CCCC3)cc21
- Protection [2]: 40%

- Ki [6]: 9.89 nM
SMILES: COc1cc(C(=O)NS(=O)(=O)c2ccccc2C)ccc1Cn1cc(C)c2ccc(C(=O)NCC3CCCC3)cc21

- Kb [1]: 0.456 nM
SMILES: COc1cc(C(=O)NS(=O)(=O)c2ccccc2C)ccc1Cn1cc(C)c2ccc(NC(=O)CC3CCCC3)cc21
- Protection [7]: 54%

- pKB [8]: 9.69
SMILES: COc1cc(C(=O)NS(=O)(=O)c2ccccc2)ccc1Cc1cn(C)c2ccc(NC(=O)OC3CCCC3)cc12

- pKB [8]: 7.84
SMILES: COc1cc(C(=O)NS(=O)(=O)c2ccccc2)ccc1Cc1cn(C2CCCC2)c2ccc(NC(=O)OC3CCCC3)cc12

- pKB [8]: 8.44
SMILES: CCCn1cc(Cc2ccc(C(=O)NS(=O)(=O)c3ccccc3)cc2OC)c2cc(NC(=O)OC3CCCC3)ccc21

- pKB [8]: 9.84
SMILES: COc1cc(C(=O)NS(=O)(=O)c2ccccc2)ccc1Cc1c[nH]c2ccc(NC(=O)OC3CCCC3)cc12

- Ki [6]: 0.43 nM
SMILES: CCN(CC)C(=O)CCn1cc(Cc2ccc(C(=O)NS(=O)(=O)c3ccccc3C)cc2OC)c2cc(C(=O)NCC3CCCC3)ccc21

- Kb [1]: 0.718 nM
SMILES: COc1cc(C(=O)NS(=O)(=O)c2ccccc2)ccc1Cn1cc(Cl)c2ccc(NC(=O)OC3CCCC3)cc21

- Kb [1]: 0.29 nM
SMILES: COc1cc(C(=O)NS(=O)(=O)c2ccccc2)ccc1Cn1ccc2ccc(NC(=O)OC3CCCC3)cc21

- pKB [8]: 7.32
SMILES: COc1cc(C(=O)O)ccc1Cc1c[nH]c2ccc(NC(=O)OC3CCCC3)cc12

- Kb [1]: 10.3 nM
SMILES: COc1cc(C(=O)NS(=O)(=O)c2ccccc2)ccc1Cn1cc(CCC(N)=O)c2ccc(OCCC3CCCC3)cc21
- Inhibition [13]: 29%

- Kb [1]: 7.73 nM
SMILES: COc1cc(C(=O)NS(=O)(=O)c2ccccc2)ccc1Cn1c2c(c3ccc(NC(=O)CC4CCCC4)cc31)CCCC2

- Kb [1]: 0.245 nM
- Ki [6]: 0.3 nM
SMILES: COc1cc(C(=O)NS(=O)(=O)c2ccccc2C)ccc1Cc1cn(C)c2ccc(NC(=O)CC3CCCC3)cc12
